The results in this text go back to ChEMBL document CHEMBL3085773, “A general method for making peptide therapeutics resistant to serine protease degradation: application to dipeptidyl peptidase IV substrates” (J Med Chem, 2013).

Data set [1] addresses DPP4 (dipeptidyl peptidase 4) (Sus scrofa, UniProt P22411). Nature of the data set: Stability of the compound assessed as porcine DPP4-mediated compound degradation measured intact level at 0.1 mM measured at 30 mins by reverse-phase HPLC/MS analysis. To be noted: pig, read-out: Stability. The format is ADME. In outline: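 Synthetic hexapeptides (0.1 mM) incubated at 37 °C with 10 mU/mL DPP IV purified from porcine kidney in 50 mM HEPES, 0.14 M NaCl, pH 8.0; intact peptide by HPLC-MS, expressed as percent of time-zero value.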

In data set [2] the target is T1, Dipeptidyl peptidase 4 (Homo sapiens, UniProt P27487). Nature of the data set: Stability of the compound assessed as recombinant human DPP4-mediated compound degradation at 0.1 mM measured after 24 hrs by reverse-phase HPLC/MS analysis. Conditions: 100 µM. The format is ADME. In outline: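 GLP-1 peptides (0.1 mM) incubated at 37 °C with recombinant human DPP IV in 50 mM HEPES, 0.14 M NaCl, pH 8.0, up to 24 h; acid-quenched samples analysed by RP-HPLC-MS for intact peptide.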
T1 sequence (P27487 whole entry): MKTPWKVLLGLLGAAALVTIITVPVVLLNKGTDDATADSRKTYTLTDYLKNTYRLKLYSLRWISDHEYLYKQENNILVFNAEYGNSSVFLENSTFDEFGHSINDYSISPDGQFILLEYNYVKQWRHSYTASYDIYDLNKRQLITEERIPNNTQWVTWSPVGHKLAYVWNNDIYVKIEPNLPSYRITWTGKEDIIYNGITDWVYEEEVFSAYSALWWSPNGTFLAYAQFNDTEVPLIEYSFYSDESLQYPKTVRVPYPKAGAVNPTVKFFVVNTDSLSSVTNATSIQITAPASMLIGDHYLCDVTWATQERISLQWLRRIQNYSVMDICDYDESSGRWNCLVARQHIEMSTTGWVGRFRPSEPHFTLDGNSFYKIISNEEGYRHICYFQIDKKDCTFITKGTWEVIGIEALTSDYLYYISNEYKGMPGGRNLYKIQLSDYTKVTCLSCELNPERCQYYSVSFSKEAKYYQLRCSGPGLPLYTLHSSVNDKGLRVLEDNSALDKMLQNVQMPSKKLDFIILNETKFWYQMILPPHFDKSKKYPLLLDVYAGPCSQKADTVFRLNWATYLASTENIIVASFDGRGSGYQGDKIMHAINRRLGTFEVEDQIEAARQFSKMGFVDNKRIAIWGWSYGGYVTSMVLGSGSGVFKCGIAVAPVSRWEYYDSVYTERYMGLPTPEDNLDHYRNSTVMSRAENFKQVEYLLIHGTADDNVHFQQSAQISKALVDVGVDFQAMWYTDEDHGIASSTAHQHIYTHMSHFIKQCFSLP

In data set [3] the target is T1, Dipeptidyl peptidase 4. Nature of the data set: Competitive inhibition of human recombinant DPP4 using AP-pNA as substrate preincubated for 30 mins followed by substrate addition measured after 30 mins by spectrophotometric analysis.
In data set [4] the target is alpha-lytic protease (alpha-LP) (Lysobacter enzymogenes, UniProt P00778). Nature of the data set: Stability of the compound assessed as half life of Lysobacter enzymogenes alpha-LP-mediated compound degradation at 0.1 mM by reverse-phase HPLC/MS analysis. The data set is classed as ADME.
Chain of alpha-lytic protease (alpha-LP) (P00778 whole entry): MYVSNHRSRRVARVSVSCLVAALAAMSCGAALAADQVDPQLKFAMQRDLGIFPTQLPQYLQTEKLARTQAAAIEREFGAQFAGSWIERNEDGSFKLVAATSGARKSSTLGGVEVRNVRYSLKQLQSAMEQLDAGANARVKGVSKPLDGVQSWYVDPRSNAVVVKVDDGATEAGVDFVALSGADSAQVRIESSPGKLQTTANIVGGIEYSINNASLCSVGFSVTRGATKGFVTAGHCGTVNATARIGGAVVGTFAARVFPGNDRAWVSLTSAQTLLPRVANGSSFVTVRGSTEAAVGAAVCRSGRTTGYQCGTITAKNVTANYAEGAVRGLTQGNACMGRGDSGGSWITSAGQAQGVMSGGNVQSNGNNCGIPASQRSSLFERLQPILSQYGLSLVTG
Data set [5] concerns the target T2, Trypsin (Sus scrofa, UniProt P00761). Nature of the data set: Stability of the compound assessed as half life of porcine pancreatic trypsin-mediated compound degradation at 0.1 mM by reverse-phase HPLC/MS analysis. The data set is classed as ADME. Conditions: pig.
Data set [6] concerns the target T2, Trypsin. Nature of the data set: Stability of the compound assessed as porcine pancreatic trypsin-mediated compound degradation at 0.1 mM after 8 hrs by reverse-phase HPLC/MS analysis. The format is ADME. Conditions: pig, isolated protein, 100 µM.
Data set [7] has as its target Chymotrypsinogen A (Bos taurus) (UniProt P00766). Nature of the data set: Stability of the compound assessed as bovine pancreatic chymotrypsin-mediated compound degradation measured intact level at 0.1 mM after 0.6 hrs by reverse-phase HPLC/MS analysis. Conditions: cow.
Data set [8] concerns the target T2, Trypsin. Nature of the data set: Stability of the compound assessed as porcine pancreatic trypsin-mediated compound degradation at 0.1 mM after 5 hrs by reverse-phase HPLC/MS analysis. The format is ADME. Conditions: pig, isolated protein, 100 µM.
A further data set deals with Alpha-lytic protease (Lysobacter enzymogenes, UniProt P00778). Nature of the data set: Stability of the compound assessed as Lysobacter enzymogenes alpha-LP-mediated compound degradation at 0.1 mM after 5 hrs by reverse-phase HPLC/MS analysis. The data set is classed as ADME. Conditions: 100 µM.
Chain of Alpha-lytic protease (P00778 whole entry): as above

Square brackets hold non-standard residues; d marks the D form. Peptide text beside a SMILES is read from it. ξ: configuration not given here. ξAsp(3,3-Me2) = CC(C)(C(=O)O)C(N)C(=O)O; ξTle = CC(C)(C)C(N)C(=O)O A value given as a limit tells only on which side of the number the result lay.

T2 sequence (P00761 whole entry): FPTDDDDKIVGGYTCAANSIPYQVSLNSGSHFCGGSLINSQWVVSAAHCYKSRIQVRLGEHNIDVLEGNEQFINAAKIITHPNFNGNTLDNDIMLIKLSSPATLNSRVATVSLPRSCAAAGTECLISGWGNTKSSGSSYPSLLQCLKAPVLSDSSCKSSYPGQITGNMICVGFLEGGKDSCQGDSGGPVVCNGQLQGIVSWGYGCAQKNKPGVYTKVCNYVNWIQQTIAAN
Chain of DPP4 (dipeptidyl peptidase 4) (P22411 whole entry): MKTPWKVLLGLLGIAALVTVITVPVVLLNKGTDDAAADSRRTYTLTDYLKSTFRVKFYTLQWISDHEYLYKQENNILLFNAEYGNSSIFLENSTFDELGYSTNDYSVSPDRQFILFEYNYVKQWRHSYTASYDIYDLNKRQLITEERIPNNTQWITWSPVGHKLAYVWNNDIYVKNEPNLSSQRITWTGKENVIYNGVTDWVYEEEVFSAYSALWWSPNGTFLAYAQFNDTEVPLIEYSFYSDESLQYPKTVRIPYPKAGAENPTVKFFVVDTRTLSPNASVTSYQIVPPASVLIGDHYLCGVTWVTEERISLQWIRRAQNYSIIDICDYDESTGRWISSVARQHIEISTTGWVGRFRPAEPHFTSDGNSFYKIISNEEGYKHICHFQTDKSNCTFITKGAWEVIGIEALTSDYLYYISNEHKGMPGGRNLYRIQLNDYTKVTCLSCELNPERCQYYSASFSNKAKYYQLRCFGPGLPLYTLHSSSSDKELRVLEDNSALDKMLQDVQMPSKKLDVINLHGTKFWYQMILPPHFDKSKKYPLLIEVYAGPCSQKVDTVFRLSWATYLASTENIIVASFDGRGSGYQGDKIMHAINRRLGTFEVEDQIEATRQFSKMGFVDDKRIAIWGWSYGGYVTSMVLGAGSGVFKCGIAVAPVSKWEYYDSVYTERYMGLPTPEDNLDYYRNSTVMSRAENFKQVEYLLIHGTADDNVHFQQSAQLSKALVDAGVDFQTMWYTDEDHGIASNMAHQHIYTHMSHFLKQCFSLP

On to `CC(C)C[C@H](NC(=O)[C@@H]1CCCN1C(=O)[C@H](C)N)C(=O)N[C@@H](CO)C(=O)N[C@@H](Cc1c[nH]c2ccccc12)C(=O)N[C@@H](CO)C(=O)O` (H-APLSWS-OH), for which the remaining at 0.5 h, 100 µM in [1] is less than 70%.

The Ki is a dissociation constant, usually derived from enzyme kinetics or from competition with a known ligand. Turning to `CC(C)[C@H](N)C(=O)N1CCC[C@H]1C(=O)NC(C(=O)N1CCC[C@H]1C(=O)N[C@@H](CCCNC(=N)N)C(N)=O)C(C)(C)C` (stereo partly specified) (H-VP[ξTle]PR-NH2), the Stability entry at Dipeptidyl peptidase 4 [2] is listed as “Stable”. For the same compound, the Ki on Dipeptidyl peptidase 4 [3] was 4.5 µM.

Regarding `CC[C@H](C)[C@H](NC(=O)[C@@H]1CCCN1C(=O)[C@H](C)N)C(=O)N[C@@H](CO)C(=O)N[C@@H](Cc1c[nH]c2ccccc12)C(=O)N[C@@H](CO)C(=O)O` (H-APISWS-OH), in data set [1], the remaining at 0.5 h, 100 µM is less than 70%.

The half-life is how long it takes for the measured level to halve. For the compound `CC(C)C[C@H](NC(=O)[C@@H](N)CC(C)C)C(=O)N1CCC[C@H]1C(=O)N[C@@H](CCCNC(=N)N)C(=O)N[C@H](C(=O)N[C@@H](C)C(=O)N[C@@H](CC(N)=O)C(=O)NCC(=O)N[C@@H](CO)C(=O)N[C@@H](CO)C(=O)N[C@@H](Cc1ccccc1)C(=O)N[C@H](C(=O)N[C@H](C(=O)N[C@H](C(=O)O)C(C)C)[C@@H](C)O)C(C)C)C(C)C` (H-LLPRVANGSSFVTV-OH), the half-life at 100 µM (in data set [4]; on Trypsin [5]) was 24 min throughout.

Regarding `CC(C)C[C@H](NC(=O)[C@@H](N)CC(C)C)C(=O)N1CCC[C@H]1C(=O)N[C@@H](CCCNC(=N)N)C(=O)NC(C(=O)N[C@@H](C)C(=O)N[C@@H](CC(N)=O)C(=O)NCC(=O)N[C@@H](CO)C(=O)N[C@@H](CO)C(=O)N[C@@H](Cc1ccccc1)C(=O)N[C@H](C(=O)N[C@H](C(=O)N[C@H](C(=O)O)C(C)C)[C@@H](C)O)C(C)C)C(C)(C)C` (stereo partly specified) (H-LLPR[ξTle]ANGSSFVTV-OH), at Trypsin [6], the Stability entry is on record as “Stable”.

Consider `CC[C@H](C)[C@H](NC(=O)[C@H](Cc1ccccc1)NC(=O)[C@H](CCC(=O)O)NC(=O)[C@H](CCCCN)NC(=O)[C@H](C)NC(=O)[C@H](C)NC(=O)[C@H](CCC(N)=O)NC(=O)CNC(=O)[C@H](CCC(=O)O)NC(=O)[C@H](CC(C)C)NC(=O)[C@H](Cc1ccc(O)cc1)NC(=O)[C@H](CO)NC(=O)[C@H](CO)NC(=O)[C@@H](NC(=O)[C@H](CC(=O)O)NC(=O)[C@H](CO)NC(=O)[C@@H](NC(=O)[C@H](Cc1ccccc1)NC(=O)[C@@H](NC(=O)CNC(=O)C(NC(=O)[C@H](C)NC(=O)[C@@H](N)Cc1cnc[nH]1)C(C)(C)C)[C@@H](C)O)[C@@H](C)O)C(C)C)C(=O)N[C@@H](C)C(=O)N[C@@H](Cc1c[nH]c2ccccc12)C(=O)N[C@@H](CC(C)C)C(=O)N[C@H](C(=O)N[C@@H](CCCCN)C(=O)NCC(=O)N[C@@H](CCCN=C(N)N)C(N)=O)C(C)C` (stereo partly specified), for which, on Dipeptidyl peptidase 4 [2], the Stability entry is given as “Stable”.

For `CC(C)[C@H](NC(=O)C(NC(=O)[C@H](Cc1c[nH]c2ccccc12)NC(=O)[C@H](C)NC(=O)C(NC(=O)[C@H](Cc1ccccc1)NC(=O)C(NC(=O)[C@H](CCCCN)NC(=O)[C@H](C)NC(=O)[C@H](C)NC(=O)[C@H](CCC(N)=O)NC(=O)CNC(=O)[C@H](CCC(=O)O)NC(=O)C(NC(=O)[C@H](Cc1ccc(O)cc1)NC(=O)[C@H](CO)NC(=O)[C@H](CO)NC(=O)[C@@H](NC(=O)[C@H](CC(=O)O)NC(=O)[C@H](CO)NC(=O)C(NC(=O)[C@H](Cc1ccccc1)NC(=O)[C@@H](NC(=O)CNC(=O)C(NC(=O)[C@H](C)NC(=O)[C@@H](N)Cc1c[nH]cn1)C(C)(C)C(=O)O)[C@@H](C)O)C(C)(C)C)C(C)C)C(C)(C)C)C(C)(C)C(=O)O)C(C)(C)C)C(C)(C)C)C(=O)N[C@@H](CCCCN)C(=O)NC(C(=O)N[C@@H](CCCNC(=N)N)C(N)=O)C(C)(C)C(=O)O` (stereo partly specified) (H-HA[ξAsp(3,3-Me2)]GTF[ξTle]SDVSSY[ξTle]EGQAAK[ξAsp(3,3-Me2)]F[ξTle]AW[ξTle]VK[ξAsp(3,3-Me2)]R-NH2), in data set [7], the remaining at 0.6 h, 100 µM came to 50%. Moreover, the Stability result on Trypsin [8] is listed as “Stable”.

Regarding `CC(C)C[C@H](NC(=O)[C@@H](N)CC(C)C)C(=O)N1CCC[C@H]1C(=O)N[C@@H](CCCNC(=N)N)C(=O)N[C@H](C(=O)N[C@@H](C)C(=O)NC(C(=O)NCC(=O)N[C@@H](CO)C(=O)N[C@@H](CO)C(=O)N[C@@H](Cc1ccccc1)C(=O)N[C@H](C(=O)N[C@H](C(=O)N[C@H](C(=O)O)C(C)C)[C@@H](C)O)C(C)C)C(C)(C)C)C(C)C` (stereo partly specified) (H-LLPRVA[ξTle]GSSFVTV-OH), at Alpha-lytic protease, the Stability result is given as “Stable”.
